Laboratory results published in ChEMBL document CHEMBL1671618, “Functional cloning and characterization of the multidrug efflux pumps NorM from Neisseria gonorrhoeae and YdhE from Escherichia coli” (Antimicrob Agents Chemother, 2008).
Values after ≈ are worked out from the molar mass of the structure shown. Active and inactive are the calls of the source. The calls are words filed in the database; no cut-off is given here.

Assays:
[1] = system: Escherichia coli; assay: Antimicrobial activity against AcrAB-deficient Escherichia coli AG100AX harboring pBADomegaydhE plasmid containing Escherichia coli multidrug efflux pump YdhE after 18 to 24 hrs by two fold dilution method; type: functional
[2] = system: Escherichia coli; assay: Antimicrobial activity against AcrAB-deficient Escherichia coli AG100AX harboring pBADomeganorM plasmid containing Neisseria gonorrhoeae multidrug efflux pump NorM after 18 to 24 hrs by two fold dilution method; type: functional
[3] = system: Escherichia coli; assay: Antimicrobial activity against AcrAB-deficient Escherichia coli AG100AX harboring pBAD plasmid after 18 to 24 hrs by two fold dilution method; type: functional
How it was run: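 Twofold agar dilution on LB agar containing the antimicrobial, inoculum 10⁴ CFU/spot. Growth was scored after 18–24 h at 37°C, and each MIC determination was repeated at least four times.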

[4] = target: T1, Multidrug resistance protein MdtK (Escherichia coli (strain K12), UniProt P37340); assay: Binding affinity to Escherichia coli K-12 multidrug efflux protein YdhE […] in presence of 0.02% DDM surfactant by fluorescence polarization assay
T1 sequence (P37340 whole entry): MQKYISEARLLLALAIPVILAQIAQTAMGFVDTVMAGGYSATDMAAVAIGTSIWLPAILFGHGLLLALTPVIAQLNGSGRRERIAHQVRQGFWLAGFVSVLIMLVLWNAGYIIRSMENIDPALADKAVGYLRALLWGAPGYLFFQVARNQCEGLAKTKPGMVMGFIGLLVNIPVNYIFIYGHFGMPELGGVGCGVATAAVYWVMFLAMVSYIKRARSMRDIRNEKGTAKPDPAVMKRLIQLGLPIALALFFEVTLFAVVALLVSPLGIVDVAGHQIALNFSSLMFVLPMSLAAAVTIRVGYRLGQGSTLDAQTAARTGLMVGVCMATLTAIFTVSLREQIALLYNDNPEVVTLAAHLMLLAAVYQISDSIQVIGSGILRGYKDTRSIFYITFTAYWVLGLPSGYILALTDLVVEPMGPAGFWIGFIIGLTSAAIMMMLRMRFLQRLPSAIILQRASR

[5] = Binding affinity to Neisseria gonorrhoeae FA19 multidrug efflux protein NorM expressed in Escherichia coli AG100AX in presence of 0.02% DDM surfactant by fluorescence polarization assay
[6] = system: Neisseria gonorrhoeae; assay: Activity of Neisseria gonorrhoeae FA19 multidrug efflux protein NorM expressed in Escherichia coli AG100AX assessed as reduction in compound accumulation in presence of 100 mM NaCl by fluorimetric assay
How it was run: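 Arabinose-induced (0.01%) AG100AX cells at OD600 1.0 were held in 0.1 M Tris-HCl pH 7.0 with ethidium bromide (20 μg/ml final), then 100 mM NaCl, or KCl for comparison, was added. At each time point a 1-ml sample was centrifuged at 4°C and washed, and fluorescence read at ex 500/em 580 nm.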

[7] = target: T2, Multidrug resistance protein MdtK (Escherichia coli (strain K12)) (UniProt P37340); assay: Activity of Escherichia coli K-12 multidrug efflux protein YdhE expressed in Escherichia coli AG100AX assessed as reduction in compound accumulation by fluorimetric assay
T2 sequence (whole entry): T1 sequence (P37340 whole entry)
How it was run: (§1)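 AG100AX cells carrying the pBAD-based plasmid were grown in LB with 0.01% L-arabinose at 37°C to OD600 1.0, washed, and resuspended to OD600 1.0 in 0.1 M Tris-HCl pH 7.0. Norfloxacin (100 μM final) or ethidium bromide (20 μg/ml final) was added and samples taken over time. CCCP (100 μM final) was added at 15 min. After a further 15 min, CCCP was removed and cells re-energized with 0.4% glucose. Maximum fluorescence was normalized to 100%.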

[8] = system: Neisseria gonorrhoeae; assay: Activity of Neisseria gonorrhoeae FA19 multidrug efflux protein NorM expressed in Escherichia coli AG100AX assessed as reduction in compound accumulation by fluorimetric assay; how it was run: as §1
[9] = system: Neisseria gonorrhoeae; assay: Inhibition of Neisseria gonorrhoeae FA19 multidrug efflux protein NorM expressed in Escherichia coli AG100AX assessed as increase in ethidium bromide accumulation at 100 uM after 15 mins by fluorimetric assay; how it was run: as §1
[10] = target: T2, Multidrug resistance protein MdtK (Escherichia coli (strain K12)); assay: Inhibition of Escherichia coli K-12 multidrug efflux protein YdhE expressed in Escherichia coli AG100AX assessed as assessed as increase in Norfloxacin accumulation at 100 uM after 15 mins by fluorimetric assay; how it was run: as §1
[11] = target: T2, Multidrug resistance protein MdtK (Escherichia coli (strain K12)); assay: Inhibition of Escherichia coli K-12 multidrug efflux protein YdhE expressed in Escherichia coli AG100AX assessed as assessed as increase in ethidium bromide accumulation at 100 uM after 15 mins by fluorimetric assay; how it was run: as §1
[12] = system: Neisseria gonorrhoeae; assay: Inhibition of Neisseria gonorrhoeae FA19 multidrug efflux protein NorM expressed in Escherichia coli AG100AX assessed as increase in Norfloxacin accumulation at 100 uM after 15 mins by fluorimetric assay; how it was run: as §1

Compound	MIC [1] [µg/mL]	MIC [2] [µg/mL]	MIC [3] [µg/mL]	also measured
COc1cccc2c1C(=O)c1c(O)c3c(c(O)c1C2=O)C[C@@](O)(C(=O)CO)C[C@@H]3O[C@H]1C[C@H](N)[C@H](O)[C@H](C)O1 [DOXORUBICIN]	6.25 (≈ 11.5 µM)	6.25 (≈ 11.5 µM)	1.56 (≈ 2.87 µM)	
CCn1cc(C(=O)O)c(=O)c2cc(F)c(N3CCNCC3)cc21 [NORFLOXACIN]	0.016 (≈ 0.0501 µM)	0.032 (≈ 0.1 µM)	0.008 (≈ 0.0251 µM)	Kd [4]: 98.4 µM; Kd [5]: 126 µM; Activity [6]: Active
CN(C)c1ccc(O)c2c1C[C@H]1C[C@H]3[C@H](N(C)C)C(O)=C(C(N)=O)C(=O)[C@@]3(O)C(O)=C1C2=O [MINOCYCLINE]	0.625 (≈ 1.37 µM)	0.625 (≈ 1.37 µM)	0.625 (≈ 1.37 µM)	
O=C(N[C@H](CO)[C@H](O)c1ccc([N+](=O)[O-])cc1)C(Cl)Cl [CHLORAMPHENICOL]	0.625 (≈ 1.93 µM)	0.625 (≈ 1.93 µM)	0.625 (≈ 1.93 µM)	
CCn1cc(C(=O)O)c(=O)c2cc(F)c(N3CCNCC3)nc21 [ENOXACIN]	0.063 (≈ 0.197 µM)	0.063 (≈ 0.197 µM)	0.031 (≈ 0.0968 µM)	
GENTAMICIN	2.5	2.5	2.5	
CCn1cc(C(=O)O)c(=O)c2ccc(C)nc21 [NALIDIXIC ACID]	0.625 (≈ 2.69 µM)	0.625 (≈ 2.69 µM)	0.625 (≈ 2.69 µM)	
O=C(O)c1cn(C2CC2)c2cc(N3CCNCC3)c(F)cc2c1=O [CIPROFLOXACIN]				Kd [4]: 90.9 µM; Kd [5]: 121 µM; Activity [7]: Active; Activity [8]: Active
CN[C@H](CC(C)C)C(=O)N[C@H]1C(=O)N[C@@H](CC(N)=O)C(=O)N[C@H]2C(=O)N[C@H]3C(=O)N[C@H](C(=O)N[C@H](C(=O)O)c4cc(O)cc(O)c4-c4cc3ccc4O)[C@H](O)c3ccc(c(Cl)c3)Oc3cc2cc(c3O[C@@H]2O[C@H](CO)[C@@H](O)[C@H](O)[C@H]2O[C@H]2C[C@](C)(N)[C@H](O)[C@H](C)O2)Oc2ccc(cc2Cl)[C@H]1O [VANCOMYCIN]	250 (≈ 173 µM)	250 (≈ 173 µM)	250 (≈ 173 µM)	
CCn1cc(C(=O)O)c(=O)c2cc(F)c(N3CCNC(C)C3)c(F)c21 (stereo not drawn) [LOMEFLOXACIN]	0.016 (≈ 0.0455 µM)	0.032 (≈ 0.0911 µM)	0.016 (≈ 0.0455 µM)	
N#CC(C#N)=NNc1cccc(Cl)c1 [CARBONYL CYANIDE M-CHLOROPHENYLHYDRAZONE]	6.25 (≈ 30.5 µM)	6.25 (≈ 30.5 µM)	6.25 (≈ 30.5 µM)	inhibition [9]: Active; inhibition [10]: Active; inhibition [11]: Active; inhibition [12]: Active
CN[C@@H]1[C@H](O[C@H]2[C@H](O[C@H]3[C@H](O)[C@@H](O)[C@H](N=C(N)N)[C@@H](O)[C@@H]3N=C(N)N)O[C@@H](C)[C@]2(O)C=O)O[C@@H](CO)[C@H](O)[C@H]1O [STREPTOMYCIN]	> 50000	> 50000	> 50000	
[Cl-].c1ccc([P+](c2ccccc2)(c2ccccc2)c2ccccc2)cc1 [TETRAPHENYLPHOSPHONIUM CHLORIDE]	25	25	12.5	
CN(C)c1ccc(C(=C2C=CC(=[N+](C)C)C=C2)c2ccc(N(C)C)cc2)cc1.[Cl-] [GENTIAN VIOLET]	2.5	2.5	0.625	
COc1ccc2cc3[n+](cc2c1OC)CCc1cc2c(cc1-3)OCO2.[Cl-] [BERBERINE CHLORIDE]	250	250	31.2	
CC[n+]1c(-c2ccccc2)c2cc(N)ccc2c2ccc(N)cc21.[Br-] [HOMIDIUM BROMIDE]	15.6	15.6	7.81	Kd [4]: 9.8 µM; Kd [5]: 12.3 µM; Activity [6]: Active; Activity [7]: Active; Activity [8]: Active
Nc1ccc2cc3ccc(N)cc3nc2c1 [PROFLAVINE]	12.5 (≈ 59.7 µM)	12.5 (≈ 59.7 µM)	6.25 (≈ 29.9 µM)	
C[n+]1ccc(-c2cc[n+](C)cc2)cc1.[Cl-].[Cl-] [PARAQUAT DICHLORIDE]	156	156	156	
CN(C)[C@@H]1C(O)=C(C(N)=O)C(=O)[C@@]2(O)C(O)=C3C(=O)c4c(O)cccc4[C@@](C)(O)[C@H]3C[C@@H]12 [TETRACYCLINE]	1.25 (≈ 2.81 µM)	1.25 (≈ 2.81 µM)	1.25 (≈ 2.81 µM)	
CO[C@@H]1[C@@H](OC(N)=O)[C@@H](O)[C@H](Oc2ccc3c(O)c(NC(=O)c4ccc(O)c(CC=C(C)C)c4)c(=O)oc3c2C)OC1(C)C [NOVOBIOCIN]	3.12 (≈ 5.1 µM)	3.12 (≈ 5.1 µM)	1.56 (≈ 2.55 µM)	
